Results from ChEMBL document CHEMBL4513216, “Probing the Open Global Health Chemical Diversity Library for Multistage-Active Starting Points for Next-Generation Antimalarials” (ACS Infect Dis, 2020).

Assay: Toxicity liver stage against HepG2, at 10uM
Type: cell-based
Parameters: test concentration 10 uM, cell line HepG2-A16-CD81EGFP
Conditions: human, HepG2-A16-CD81EGFP cells; read-out: INHIBITION
Method in brief: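 Uninfected HepG2-A16-CD81EGFP cells, 3 × 10^3 per well, 1536-well, plated on prespotted compound at 10 μM final, parasite-free screening media added to match infected plates; puromycin 10 μM positive, DMSO 0.5% negative; run in parallel with 48 h PbLuc assay at 37 °C, 5% CO2; viability by CellTiter-Glo luminescence, normalized to controls.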

| SMILES | cytotoxicity at 10 µM [%] |
| --- | --- |
| Cc1csc(NCC(=O)c2c[nH]c3ccccc23)n1 | 22.4 |
| COc1cccc(-c2nc(C)c(C(=O)N[C@@H](CC(C)C)C(=O)O)s2)c1 | 4.21 |
| O=C(NCC1CCCO1)c1cc(-c2ccc3c(c2)CCO3)n[nH]1 (configuration not stated) | -8.13 |
| O=C(c1ccc(N2CCCC2)nn1)N1CCc2ccccc21 | 2.6 |
| O=S(=O)(NCC1(c2cccs2)CCOCC1)c1cccnc1 | -3.51 |
| CC(=O)OC1CN(c2nc3c(C(F)(F)F)cccc3s2)C1 | -5.17 |
| CN1CCN(C(=O)c2n[nH]c3c2CN(Cc2nccs2)CC3)CC1 | -144 |
| Cc1cc(C(=O)NCC2Cn3nnc(C)c3CO2)no1 (configuration not stated) | -4.07 |
| Cc1ccc(CN2CCC3(CC(C(=O)NCC4CC4)=NO3)C2)s1 (configuration not stated) | 5.92 |
| CC1CCc2nc(O)c(C(=O)NCc3ccccn3)cc2C1 (configuration not stated) | -2.99 |
| CC1CCc2nc(O)c(C(=O)NCCc3cccs3)cc2C1 (configuration not stated) | 0.106 |
| O=c1c2cnc(N3CCCC3)nc2ccn1-c1cccc(F)c1 | 3.36 |
| O=C(NCCCO)c1nc(-c2ccc3cc[nH]c3c2)no1 | 4.28 |
| Cc1nc2c(Nc3ccc(C#N)cc3)nc(N)nc2n1C | 1.88 |
| COc1ccc(-c2cc(C3(O)CCCC3)on2)cc1 | 2.5 |
| Cc1ccc(NC(=O)c2cccc(N(C)C)c2)nc1 | 8.77 |
| CN1CCc2ccc(NCc3cccs3)cc2C1=O | -4.72 |
| COc1cc2c(nn1)CCN(Cc1nc(Cc3ccccc3)no1)C2 | -2.09 |
| O=C(c1ccc(NCc2ccco2)nc1)N1CCc2ccccc21 | -4.6 |
| CCc1ncncc1C(=O)NCCNS(=O)(=O)c1ccccc1 | -6.55 |
| CC(C)(C)n1ncc2c(=O)[nH]c(N3CCN(CCO)CC3)nc21 | -13.3 |

| SMILES | cytotoxicity at 10 µM [%] |
| --- | --- |
| CC(C)C(O)CNC(=O)Nc1cccc(-c2nccs2)c1 (configuration not stated) | -5.5 |
| O=C(Nc1cnn(-c2ccccc2Cl)c1)N[C@@H]1C=C[C@H](CO)C1 | 0.836 |
| NC(=O)CC1CCN(C(=O)c2csc(-c3ccccc3F)n2)CC1 | -1.29 |
| O=C(NCCSC1CCCC1)c1ccc(F)cc1F | -3.16 |
| N#Cc1ccc(N2CCCC2Cn2cncn2)nc1 (configuration not stated) | 6.05 |
| CS(=O)(=O)NCCNC(=O)NC1(c2ccc(F)cc2)CCCC1 | -1.44 |
| OCCOc1ccc(NCc2cc(F)cc3cccnc23)cn1 | -4.46 |
| CCn1c(C)nnc1CN(C)C1CCN(Cc2c(C)noc2C)C1 (configuration not stated) | 0.317 |
| CCN1CCC(NC(=O)Cn2cc(C)c3ccccc32)CC1 | -1.74 |
| Cc1cn(CC(=O)NC2CCC3(CC2)OCCO3)c2ccccc12 | -1.21 |
| COC(=O)c1ccc(N2CCC(C(O)c3ccccc3)CC2)nn1 (configuration not stated) | 1.68 |
| CC(C)C(C)N(C(=O)c1cc2c([nH]c1=O)CCCC2=O)C1CC1 (configuration not stated) | -3.45 |
| COCCc1noc(-c2cc(Cl)c3c(c2)OCCCO3)n1 | 3.61 |
| Cc1ccc(OCC(O)COC2CCOCC2)c(Br)c1 (configuration not stated) | -4.66 |
| CC(Cn1cccn1)NCc1csc(-c2ccccc2)n1 (configuration not stated) | -13.4 |
| Cc1ccsc1[C@@H]1CCN(C(=O)CCCn2cncn2)C[C@H]1O | -6.91 |
| O=C1OC2(CCN(CC3CCCO3)CC2)CN1CCc1ccccc1 (configuration not stated) | -6.21 |
| CC(C)c1nnc(N2C[C@@H](CN(C)CCO)[C@@H](CO)C2)s1 | -2.48 |
| Cc1nn2cc(CCNC(=O)c3cc(C(C)C)no3)nc2s1 | -4.8 |
| Cc1ncsc1CCC(=O)N1CCN(CCn2cncn2)CC1 | 3.21 |
| CN(C)C1CCN(C(=O)c2cccc(S(=O)(=O)NCC3(C)COC3)c2)C1 (configuration not stated) | -9.22 |

| SMILES | cytotoxicity at 10 µM [%] |
| --- | --- |
| Cc1ccsc1CCNC(C)C(=O)NC1CCCC1 (configuration not stated) | -4.44 |
| CN1CSC[C@H]1C(=O)N1CCN(Cc2cccc(F)c2)CC1 | -6.92 |
| COCC[C@]1(O)CCN(C(=O)CCc2cnn(C)c2)C[C@H]1C | 1.72 |
| CC(C)CC(NC(=O)c1cc(-c2cccn2C)n[nH]1)c1ncnn1C (configuration not stated) | -3.08 |
| CC(C)NC(=O)Nc1ccc(-c2nc3c([nH]2)CCNC3)cc1 | -3.5 |
| Cc1ccc(C)c2c1NC(=O)C2CC(=O)O (configuration not stated) | 28.4 |
| COc1ccccc1[C@@H]1CN(CC2CCC2)C[C@H]1C(=O)O | -1.02 |
| COc1ccc2c(C)c(C(=O)NC3CCN(S(C)(=O)=O)CC3)oc2c1 | 8.55 |
| CSc1ccc2c(C)cc(N[C@@H](C)CO)nc2c1 | -1.07 |
| COCC1CCN(C(=O)c2cc(-c3ccco3)nc3c(Cl)cccc23)C1 (configuration not stated) | 1.12 |
| CN(CC1Cc2ccccc2CN1C)C(=O)Cc1cccs1 (configuration not stated) | -0.661 |
| CCn1c(Cn2ccnc2)nnc1C1CCN(Cc2ccc(C)o2)CC1 | -2.28 |
| CC(C)(O)CCc1cccc(C(=O)N2CCC3(CCO3)CC2)c1 | -0.864 |
| CNCc1n[nH]c(=O)n1-c1ccccc1Oc1ccccc1 | -4.88 |
| CC(=O)c1ccc(F)cc1-c1cc(NCCO)nc2[nH]ccc12 | -5.72 |
| O=C(Cc1ccc(CO)cc1)N1CCN(CC2CC2)[C@@H]2CS(=O)(=O)C[C@@H]21 | -14.2 |
| Nc1nc2c(c(NCc3nc(-c4ccncc4)n[nH]3)n1)CCCC2 | -0.0554 |
| CCN(C)CC(C)Cn1cnc(-c2ccccc2)c1-c1cncn1CC (configuration not stated) | 1.33 |
| CCn1c(N)nc2cc(C(=O)N3CC(c4ccccn4)C3)cnc21 | -14.8 |
| CN(c1ccc(-c2nc(C3CC3)no2)cn1)C1CCOCC1 | -10.8 |
| O=c1c2cccc(C(F)(F)F)c2ncn1CCN1CCNCC1 | -3.21 |

| SMILES | cytotoxicity at 10 µM [%] |
| --- | --- |
| O=C(NCc1ccc2nonc2c1)C1CCN(C(=O)C2CCC2)CC1 | -8.61 |
| CC(C)Cn1cncc1-c1nc2c([nH]1)CC(C)(C)CNC2=O | -1.41 |
| COCCN1CC2(CCCN(c3ncnc4[nH]cnc34)C2)CCC1=O (configuration not stated) | -3.68 |
| CNc1ncc(CN(C)Cc2cc3n(n2)CCNC3)cn1 | -5.71 |
| COc1cccc2c(=O)n(CCN3CCNCC3)cnc12 | 0.623 |
| Cc1ccc([C@@H]2CN(C(=O)c3cccnn3)C[C@H]2NC(=O)C2CC2)cc1 | -17.7 |
| Cc1ccc(NC2CCN(C(=O)c3ccnc(N(C)C)c3)CC2)nn1 | 3.97 |
| CCOCCCn1c(NC(=O)c2cnc(C)cn2)nc2ccccc21 | -18.7 |
| CN(C)CC1CN(Cc2nnc(C(C)(C)C)o2)CCO1 (configuration not stated) | -4.17 |
| Cc1cnn(CC2CN(CC(=O)Nc3cc(C)no3)CCO2)c1 (configuration not stated) | -6.13 |
| CCOc1ccc(C(=O)N2CCCC2c2c(C)nn(C)c2OC)cn1 (configuration not stated) | 2.63 |
| O=C(c1cc(F)ccc1F)C1CCN(C(=O)c2ccco2)CC1 | 3.15 |
| Cc1nc(CN2CCCC(N(C)Cc3nc(CC(C)C)no3)C2)no1 (configuration not stated) | 5.35 |
| O=C(c1ccccn1)N1CCOC2(COCCN(Cc3cc[nH]n3)C2)C1 (configuration not stated) | 0.0227 |
| Cc1nc(COC[C@@H]2CC[C@H]3[C@H](CCN3c3ccccn3)O2)cs1 | 4.06 |
| Cc1cccc(CN2CCc3ncnc(N4CCN(C)CC4)c3CC2)n1 | -145 |
| COc1cccc(C=CCCN2CCN(S(C)(=O)=O)CC2)c1 | -1.62 |
| CN(C)C(c1ccccn1)C1CCC(CNC(=O)C2CC2)CC1 (configuration not stated) | 6.6 |
| COCCN1C(=O)[C@@H]2CC[C@H]1CN(C(=O)COc1ccc(F)c(Cl)c1)C2 | -0.447 |
